Screening results: PubChem, several laboratories
Pyk2 oligo antag – antagonists of human Pyk2 oligomerization; Q293 cells, Pyk2 FERM NanoBiT luminescence; active compounds read low; 99,000 compounds, 0.83% hits; z-score (the deposit names both 25 µM and 10 µM);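 active means Z-score of -3 or lower, scaled per plate to the spread of control and sample wells; inactive means z-score above -3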;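 further: negative z-score means lost luminescence so less FERM oligomerization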
PostGolgi yeast – growth inhibition of a yeast mutant, post-Golgi transport screen; post-Golgi transport phenotypic cell assay; inhibition, % at 10 µM; 98,000 compounds, 0.9% hits;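 further: yeast cells grown in 1536-well plates; yeast grown about 18 h at 30C before absorbance read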
PostGolgi ctrl – inhibits growth of the yeast control strain; efflux-deficient yeast background strain, growth absorbance A615, 16 h; inhibition, % at 10 µM; 98,000 compounds, 5% hits; AID 738
Cav32 inh – blocks human Cav3.2 T-type calcium channel | O95180 | Cav3.2-expressing cells, Fluo-4 calcium fluorescence FDSS; active compounds read low | B-score at 10 µM | 100,000 compounds, 4% hits | AID 449739;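 active means single-dose well whose peak fluorescence ratio is a statistical outlier from its plate by either plate-standardised score or position-corrected B-score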
tolC growth inh – E. coli tolC mutant growth inhibition; E. coli BW25113 tolC mutant growth, OD615; growth inhibition, % at 10 µM (by protocol); 65,000 compounds, 2.2% hits; AID 573;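 active means growth inhibition at or above a cutoff equal to the mean over every tested compound plus 3 SD, cut at about 60% in these data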;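 further: growth measured after 20 h incubation at 37 °C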
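Signal: optical density read at 615 nm; Assay system: E. coli ΔtolC::kan strain BW25113; Times: 20 h incubation with compound, 37 °C; Dosing: 10 µM final, single dose.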
E coli WT exp – blocks growth of wild type E. coli BW25113 | OD600 absorbance | AID 710 | 98,000 compounds, 0.15% hits | growth inhibition, % at 100 µM;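 active means growth inhibition above about 50% at one test dose, limit read from the data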;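 further: growth measured after 20 h incubation at 37 °C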
* marks the source's active call; other numbers are inactive results; . = no result given. Most compounds without a hit are left out; they make up all but 8.7% or so of the library. Unless noted, no stated cut-off is given here; in the data, active means inhibition above about 30%; inactive means the rest.

SMILES	Pyk2 oligo antag	PostGolgi yeast	PostGolgi ctrl	Cav32 inh	tolC growth inh	E coli WT exp
Cc1ccc(C2=NN3C(C2)c2ccccc2OC32C(=O)Nc3ccccc32)cc1 (configuration not stated)	-0.81	-5	18	-1.6	.	2
O=C(CSCc1ccc(Br)cc1)Nc1ccc(S(=O)(=O)N2CCOCC2)cc1	-0.85	1	19	-2.9	.	-8
C/C(=N\NC(=O)CC1N=C(Cc2ccccc2)NNC1=O)c1ccccc1 (configuration not stated)	0.26	-23	-2	0.75	.	0
Clc1ccc(C(c2nnnn2CCc2ccccc2)N2CCSCC2)cc1 (configuration not stated)	-0.88	-4	21	-6.8*	.	-16
CCC(=O)Nc1c(C#N)c2nc3ccccc3nc2n1-c1ccccc1C	-1	3	6	-0.054	26	-17
Cc1cc(C)c2nc(NC(=O)[C@@H](NC(=O)c3cccc(S(=O)(=O)N4CCOCC4)c3)C(C)C)sc2c1	0.95	.	.	.	.	.
COc1ccc(C(=O)NCCSCc2ccc(C)cc2)cc1	-1.5	-8	0	-5.6*	.	-5
O=[N+]([O-])c1nn(-c2ccc3c(c2)OCCO3)n(O)c1=NCc1ccccc1Cl	-0.92	0	44*	-0.97	.	-9
O=C(NCc1ccco1)C1CCN(c2nc3ccccc3n2Cc2ccccc2F)CC1	.	6	14	-7.1*	.	2
Cc1cc(NC(=O)CSc2nc(CC(C)(C)C)nc3c2c(=O)n(C)c(=O)n3C)no1	.	8	4	-1.5	.	-9
CCCCc1c(C)nn(-c2nnc3c4ccccc4n(CC)c3n2)c1C	-1.6	4	58*	-1.9	75*	0
CCOC(=O)c1sc(C)c2c1NC(C)(c1ccccc1)NC2=O (configuration not stated)	-0.32	2	22	-1.4	.	4
CCCCNC(=O)Cn1c2c(c(-c3ccccc3Cl)cc1=O)CCC2	.	7	0	1	.	2
COCc1nnc(NC(=O)c2ccc(S(=O)(=O)N(C)c3ccccc3)cc2)o1	.	-3	-10	-0.56	87*	5
Cc1ccc(NC(=S)NC(NC(=O)c2ccccc2C)C(Cl)(Cl)Cl)c(C)c1 (configuration not stated)	-1.5	0	14	-7.1*	.	-5
Cc1ccccc1-n1c(SCc2c(C)noc2C)nnc1-c1c[nH]c2ccccc12	-3.5*	-2	8	0.023	-3	-7
Cc1nn(CCC#N)c2nc(-c3ccccc3)cc(C(F)(F)F)c12	-1.1	7	18	-1.6	.	-9
Clc1ccc(OCCN2CCN(c3ncnc4sccc34)CC2)cc1	1	-11	33*	-1.2	94*	5
COc1cccc(CNc2nn[nH]n2)c1OC	2.7	-28	-5	0.18	-16	0
CCOCCOCN(C#N)c1nc(OC)nc(N(C)C)n1	0.77	-5	2	0.29	9	0
O=C(CSc1nc2nc(-c3cccs3)cc(C(F)(F)F)c2c(=O)[nH]1)NCc1ccco1	-1.1	11	-1	-4*	91*	-13
Cc1ccc2nc(SCn3nnc4ccccc4c3=O)[nH]c2c1	-0.27	.	.	.	.	.
CC1CCCN(C(=O)Nc2cccc(NC(=O)N3CCCC(C)C3C)c2)C1C (configuration not stated)	0.53	-9	-1	-5.8*	0	7
Cc1cc(C)c2c(=O)[nH]c(SCC(=O)c3ccc(C(C)C)cc3)nc2n1	-0.08	-2	5	-1.1	.	-12
O=C(Nc1ccccc1)N1CCc2ccccc21	1	.	.	0.61	.	.
SMILES	Pyk2 oligo antag	PostGolgi yeast	PostGolgi ctrl	Cav32 inh	tolC growth inh	E coli WT exp
O=C(c1ccc(Cn2c(=O)[nH]c3ccccc3c2=O)cc1)N1CCN(c2ccc(Cl)cc2)CC1	-0.38	0	4	-2.9	25	-9
Cc1cccc(C)c1N(CC(O)Cn1c2ccccc2c2ccccc21)S(C)(=O)=O (configuration not stated)	-0.2	-5	16	-2.9	.	-18
CCCNC(=O)c1c(N)n(-c2ccc3c(c2)OCO3)c2nc3ccccc3nc12	1.2	-2	2	-1.5	-14	0
CCOC(=O)c1cc(C#N)c(NCc2ccccc2)nc1C	-0.31	15	10	-0.22	0	-11
Cc1cc2ncn(C(=O)N3CCC(C)CC3)c2cc1C	0.64	.	.	-6.5*	.	.
O=C(CSc1ncn[nH]1)N1N=C2/C(=C/c3ccco3)CCCC2C1c1ccco1 (configuration not stated)	-0.2	-2	9	-4.1*	.	5
O=S(=O)(Nc1ccccc1N1CCCCC1)c1ccc(Cl)s1	0.36	10	21	0.05	.	0
CC(C)c1nc(CN(C)C(=O)N[C@H](C(=O)N[C@@H](Cc2ccccc2)C[C@H](O)[C@H](Cc2ccccc2)NC(=O)OCc2cncs2)C(C)C)cs1	.	.	.	-5.6*	.	.
COc1ccc(OC)c(C(c2nnnn2C2CCCC2)N2CCN(c3ccccc3F)CC2)c1 (configuration not stated)	-3.8*	9	12	-6.1*	24	-11
CCOC(=O)c1ccccc1NC(=O)c1cc2sccc2n1C	1	-1	2	-0.93	-20	-5
O=C(NCCN1CCN(c2ccccc2)CC1)c1cccn2c(=O)c3cc(Cl)ccc3nc12	0.63	7	68*	-1.3	14	3
N#C/C(=C\c1ccc(N2CCCC2)c([N+](=O)[O-])c1)c1nc2ccccc2[nH]1	-2.8	1	7	-1.2	.	-13
COc1cccc(NS(=O)(=O)c2c(C)cc(C)cc2C)c1	-0.47	-4	32*	-1.8	22	6
COc1ccc(NC(=O)COC(=O)c2c3c(nc4ccccc24)CCCC3)cc1Cl	-4.6*	49*	79*	-1.8	.	-16
CC(C)c1nnc(NC(=O)Cn2nc(-c3ccc4c(c3)OCCO4)ccc2=O)s1	1	-3	2	-0.56	-14	-1
Cc1cc(C)c(C)c(S(=O)(=O)N2C(=S)NC(=O)C2CC(C)C)c1C (configuration not stated)	-0.81	1	33*	-1.5	.	5
CC(C)(C)n1nnnc1CN(Cc1cccnc1)Cc1ccccc1Cl	-1.6	50*	20	0.058	.	7
O=C(CCn1cccc1)NCc1ccc(Cl)cc1	0.49	9	14	-0.055	-3	8
CCCCCCc1nc2ccccc2c(=O)n1NC(=O)c1c(O)c2c(n(CC(C)C)c1=O)CCCC2	1.4	9	12	-2.7	.	-6
Cc1cc(NC(=O)c2cc3nc(C4CC4)cc(C(F)(F)F)n3n2)no1	-0.08	12	31*	-0.59	-18	-5
O=c1c2ccccc2nc(-c2ccc(Br)cc2)n1Cc1ccccc1	-1.6	8	52*	-2.4	.	-12
CC(C)OCCCNC(=O)c1cc2c(=O)n(C)c3ccccc3c2n1C	.	3	32*	0.98	-2	3
COc1ccc2[nH]c(=O)c(-c3nnn(-c4ccc(Cl)c(Cl)c4)n3)cc2c1	.	.	.	0.43	.	.
COC(=O)c1cc(OC)c(OC)cc1NC(=O)Nc1ccccc1OC	1.8	10	18	-0.31	-16	1
COc1ccc(C(c2nnnn2C2CCCC2)N2CCc3ccccc3C2)cc1OC (configuration not stated)	-2.2	-13	10	-4*	31	-8
Cc1ccc2nc(N3CCN(C(=O)c4cccs4)CC3)c(C#N)cc2c1	1.5	2	13	-4.8*	19	-4
